Bioassay records (PubChem)
PglD DTNB – inhibitors of Campylobacter jejuni PglD acetyltransferase | inhibition, % at 12.5 µM | AID 602405 | 0.098% of 360,000 active | purified PglD enzyme, DTNB colorimetric CoA detection; in the data active = inhibition above about 16%, passing the limit was not always enough; inconclusive = no clear call, values can overlap the other calls
Cneo AK release – Cryptococcus neoformans lysis via adenylate kinase release; C. neoformans lysis, adenylate kinase release luminescence, 4 h; normalised: neutral wells 0, clomiphene wells 100; lysis activity, % at 15 µM; 0.2% of 360,000 active;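 active = mean lysis activity across replicates of at least 80%, whatever share of replicates individually reach that level; inactive = mean lysis activity below 80%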
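Signal: Adenylate kinase release luminescence | Assay system: Log-phase Cryptococcus neoformans yeast cells | Input: Cells at 5 × 10^6 per mL | Buffer or medium: Fresh YPD growth medium | Compound: Single dose | Schedule: Static 4 h at 37 °C with compound, 1 h detection | Controls: Clomiphene | Read-out: Luminescence rise reflecting yeast cell lysis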
PGC1a acetyl inh – lowers PGC1a acetylation signal in U2OS cells | AlphaScreen anti-acetyl-lysine; with virally co-expressed GCN5 acetyltransferase | inhibition, % at 15.6 µM | 0.17% of 350,000 active;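 active = every replicate shows inhibition of at least 40%; inconclusive = mean inhibition at least 40% but some replicate below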;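 note: 0% = neutral control wells and 100% = positive control wells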
Ecoli rRNA inh – inhibitors of bacterial rRNA selective over humanized ribosomes | E. coli WT GFP vs humanized-ribosome RFP mutants, fluorescence, 24 h; active compounds read low; DMSO median 0, no signal -100 | GFP signal change (wild-type ribosome), % (no concentration beside the values) | 1.6% of 350,000 active | AID 720706;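 active = significant combined selectivity score with lowered wild-type GFP, culture density cut under 30%, mutant RFP and density less affected; inactive = any of these conditions unmet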
Vif inh – HIV Vif inhibition | HEK293T cells, Vif self-association by quenched fluorescence, imaging, 24 h | inhibition, % at 7.49 µM | 0.35% of 340,000 active | AID 602346; in the data active = inhibition above about 50%, passing the limit was not always enough; inconclusive = no clear call, values can overlap the other calls; inactive = below about 31%
FGF22 binding – FGF22 (human) thermal shift binding | recombinant FGF22 thermal shift, SYPRO orange fluorescence; percent of sucrose octasulfate shift, DMSO zero | activity (Tm shift, normalised), % at 9.99 µM | 1.5% of 340,000 active | AID 651658;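 active = mean Tm shift, scaled 0 neutral to 100 positive control, at about 1.3% or above, every replicate too, limit read from the data; inconclusive = no clear call, values can overlap the other calls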
Target sequence (Q9HCT0 whole entry, looked up): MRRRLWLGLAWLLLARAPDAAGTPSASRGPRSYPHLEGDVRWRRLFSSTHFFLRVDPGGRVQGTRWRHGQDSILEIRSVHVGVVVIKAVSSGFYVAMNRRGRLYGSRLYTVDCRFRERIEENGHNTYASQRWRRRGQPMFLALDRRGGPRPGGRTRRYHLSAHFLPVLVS
* hit, by the source's call; ? = inconclusive; / = no result given. In the library only some 2.9% were active in any assay of this set; here they are far more common.

SMILES | PglD DTNB | Cneo AK release | PGC1a acetyl inh | Ecoli rRNA inh | Vif inh | FGF22 binding
CCCNC(=O)Nc1ccc2c(c1)C(=O)N(C)C[C@@H](OC)[C@H](C)CN(Cc1ccccc1)[C@@H](C)CO2 | / | / | -46 | -3 | / | /
CCOc1ccc(N(CC(=O)OC)S(=O)(=O)c2ccc(OC)c(OC)c2)cc1 | -3 | -1 | / | / | -53 | /
CCc1ccc(NC(=S)Nc2ccc3cn[nH]c3c2)cc1 | / | / | / | -21* | 11 | 1
C/C(=N\NC(=O)c1cc(C)nc2ccccc12)c1ccccn1 | 5 | 4 | / | -24* | 4 | 0
COc1cc(OC)cc(C(=O)N/N=C2/SCC(=O)N2Cc2ccco2)c1 | -5 | 1 | 1 | 5 | -4 | 0
N#CCCCCn1ccc(NC(=O)c2ccc(Cl)cc2O)n1 | / | / | / | -30* | -9 | 1
CN(C)C(/C=C/Nc1ccc(O)cc1)=C(C#N)C#N | / | / | 6 | 6 | 2 | 44*
S=C1SCN(Cc2cccnc2)CN1Cc1ccccc1 | 0 | 1 | 2 | -29* | -5 | 0
Cc1noc(C)c1S(=O)(=O)Nc1ccc2c(c1)C(=O)N([C@H](C)CO)C[C@H](C)[C@H](CN(C)S(=O)(=O)c1c(C)noc1C)OCCCC[C@H](C)O2 | 0 | -4 | 4 | 2 | / | 0
O=C(Nc1ccc(F)cc1)Nc1ccc2c(c1)[C@H]1C[C@@H](CC(=O)N3CCCCC3)O[C@H](CO)[C@H]1O2 | 3 | -1 | -3 | -5 | / | 0
COC(=O)CCC(=O)Nc1sc(Cc2ccccc2)c(C)c1C(N)=O | / | / | / | -1 | 4 | 0
COc1ccc(CN2[C@@H](CO)[C@@H]3c4ccccc4N(C(=O)CC(F)(F)F)C[C@@H]32)cc1 | -3 | 0 | -13 | -10 | / | 0
CCC1=Nc2cc(C(=O)NCc3cccnc3)ccc2Sc2ccc(C)cc21 | / | / | -13 | -22* | ? | 0
COc1cccc2sc(N(CCN(C)C)C(=O)c3ccc4c(c3)CCCC4)nc12 | 3 | 70 | / | -30* | / | 0
Cc1cccc(Cn2c(=O)n(Cc3ccco3)c(=O)c3ccccc32)c1 | 3 | -2 | -16 | / | / | /
Cc1c(-n2c(SCC(C)C)nc3ccccc3c2=O)c(=O)n(-c2ccccc2)n1C | 11 | 2 | -10 | -26* | 3 | 0
O=C(NCc1ccncn1)[C@@H]1[C@@H](CO)[C@@H]2Cn3c(cccc3=O)[C@H]1N2CC1CC1 | 20 | 0 | / | 1 | / | 0
C[C@H]1CN([C@@H](C)CO)C(=O)c2cc(-c3ccccc3)cnc2O[C@@H]1CN(C)Cc1cccnc1 | -1 | 8 | 4 | 3 | / | 0
Cn1c(SCC(=O)c2ccc(F)cc2)nnc1-c1cnccn1 | 2 | 2 | 3 | / | 122* | /
C[C@@H]1CN([C@H](C)CO)S(=O)(=O)c2ccc(-c3cncnc3)cc2O[C@@H]1CN(C)C(=O)c1ccc2c(c1)OCO2 | 2 | -1 | -12 | 0 | / | 0
CO[C@H]1CN(C)C(=O)c2cc(NC(=O)c3ccccc3)ccc2OC[C@H](C)N(C(=O)C2CC2)C[C@@H]1C | -5 | 48 | 5 | 0 | / | 0
CO[C@@H](CN(C)C(=O)c1cnccn1)[C@H](C)CN([C@@H](C)CO)S(=O)(=O)c1ccc(F)cc1 | -1 | 11 | 0 | 3 | / | 0
Oc1ccc2ccccc2c1CNc1ccc2ccccc2c1 | 0 | 4 | -4 | -58 | -1 | 0
CN(C)C(=O)c1ccc(-c2ccc([C@H]3[C@H]4CN(CCC(F)(F)F)CCCCN4[C@H]3CO)cc2)cc1 | 3 | 85* | 5 | 1 | / | 0
O=C(CSc1ccc(Cl)cc1)Nc1cccc(NC(=O)c2ccco2)c1 | 3 | 5 | 10 | / | -8 | /
SMILES | PglD DTNB | Cneo AK release | PGC1a acetyl inh | Ecoli rRNA inh | Vif inh | FGF22 binding
CC(=O)N1CCC(=NNC(=O)c2cc3ccccc3cc2O)CC1 | -7 | -3 | -12 | 19 | 51* | 0
O=C(COC(=O)CCC(=O)c1ccc(Cl)cc1)NCc1ccc(F)cc1 | -4 | 5 | 6 | -2 | 3 | 43*
Cc1ccc(O)c(NC(=O)c2noc(C(C)C)c2[N+](=O)[O-])c1 | / | / | 2 | -16 | 3 | 0
Fc1cccc(CCN2C(=S)NC[C@@H]2Cc2ccccc2)c1 | -2 | 142* | / | -48 | -4 | 0
O=[N+]([O-])c1cc(-c2ncccn2)c([N+](=O)[O-])s1 | -3 | -3 | 61* | 8 | 14 | 1
CO[C@H]1CN(C)C(=O)c2cc(NC(C)=O)ccc2OC[C@@H](C)N(CCc2ccccc2)C[C@H]1C | 0 | -1 | 14 | -3 | / | 0
O=C(CSc1nnc(C2CC2)n1C1CC1)c1ccc(Br)s1 | 3 | -1 | -3 | -28* | 1 | 0
CC(C)(C)C(=O)N1CCN(c2ccc([N+](=O)[O-])cc2-n2cccc2)CC1 | -7 | 2 | 1 | 3 | -13 | 0
CCOc1ccc(NC(=O)c2sc(NC(C)=O)c(C(=O)OC)c2C)cc1 | / | / | / | 16 | 2 | 43*
C/C(=N/NC(=O)c1ccncc1)c1ccc(NC(=O)c2ccc(Cl)cc2Cl)cc1 | 9 | -1 | 8 | -16 | 1 | 0
COc1ccc(C(=O)OCC(=O)N2C(C)CCCC2C)cc1[N+](=O)[O-] (stereo not drawn) | / | / | / | / | 6 | 43*
C[C@@H]1CCCCO[C@@H](CN(C)C(=O)Nc2cccc3ccccc23)[C@@H](C)CN([C@H](C)CO)C(=O)c2cc(NS(=O)(=O)c3ccccc3)ccc2O1 | 1 | 95* | 0 | 4 | / | 0
COc1ccc2c3c(n(C)c2c1)[C@@H](CO)N(C(=O)CC1CC1)CC31CCN(C(=O)C2CCCC2)CC1 | / | / | / | -1 | / | 0
C/C=C/c1cnc2c(c1)C(=O)N([C@@H](C)CO)C[C@@H](C)[C@H](CN(C)C(=O)Cc1ccccc1)O2 | 0 | 0 | -4 | 1 | / | 0
CN1CCN(C(=O)C[C@@H]2CC[C@@H]3[C@H](COC[C@@H](O)CN3C(=O)Nc3ccc(Cl)cc3)O2)CC1 | 0 | -2 | -2 | -22 | / | 0
Cc1ccc(NC(=O)/C=C/c2cccc(C(F)(F)F)c2)cc1 | / | / | / | -1 | 0 | 18*
CCCNC(=O)C[C@@H]1CC[C@H]2[C@@H](COC[C@H](O)CN2C(=O)Nc2ccc3c(c2)OCO3)O1 | 4 | -1 | 3 | -3 | / | 0
Cc1ccc(S(=O)(=O)Nc2ccc(SC(F)F)cc2)c(C)c1 | / | / | / | / | 61* | /
COc1ccc(NC(=O)c2ccc(-c3ccccc3C(F)(F)F)o2)cc1 | -1 | -4 | -18 | -22 | 0 | 44*
O=C(Cc1ccccc1)Nc1ccc2c(c1)C(=O)N(CC1CCCO1)C2=O (stereo not drawn) | / | / | 5 | 3 | 50* | 0
COc1cccc(-c2ccc3n(c2=O)C[C@H]2[C@H](CO)[C@@H](C(=O)N(C)C)[C@@H]3N2CC2CC2)c1 | -1 | 0 | / | 1 | / | 0
CSc1nc2ccccc2n1Cc1cccc(F)c1 | -3 | 5 | -15 | / | 3 | /
COC(=O)C1CCN(C2=C(NS(=O)(=O)c3ccc(Cl)cc3)C(=O)c3ccccc3C2=O)CC1 | -1 | 3 | 8 | -11 | 1 | 0
